Active and inactive are the calls of the source. The calls are words filed in the database; no cut-off is given here.
Columns and labels:
[1] = test system: A549; assay: Reversal of GSK126 dependent antiinflammatory activity in human A549 cells assessed as decrease in Ccl2 level by qRT-PCR analysis; format: functional, cell-based
[2] = test system: A549; assay: Reversal of GSK126 dependent antiinflammatory activity in human A549 cells assessed as decrease in Irak1 level by qRT-PCR analysis; format: functional, cell-based
[3] = test system: A549; assay: Reversal of GSK126 dependent antiinflammatory activity in human A549 cells assessed as decrease in IL-6 level by qRT-PCR analysis; format: functional, cell-based
[4] = test system: A549; assay: Reversal of GSK126 dependent antiinflammatory activity in human A549 cells assessed as decrease in Il1ra level by qRT-PCR analysis; format: functional, cell-based
[5] = test system: NSCLC; assay: Antitumor activity against KrasG12D/+ expressing mouse NSCLC cells xenografted in BALB/c nude mouse assessed as reduced cell proliferation at 50 mg/kg, iv in the presence of BTZ/NM; format: functional, organism-based
Method in brief: (§1)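 Tumors from mice given daily GSK126/vehicle then alternating BTZ/NM, stained by IHC (n = 3 animals). Lung area divided into equal fields; ten fields per animal counted automatically for immunoreactive cells.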

[6] = molecular target: Histone-lysine N-methyltransferase EZH2 (Mus musculus) (UniProt Q61188); assay: In vivo inhibition of Ezh2 in BALB/c nude mouse expressing KrasG12D/+ assessed as Caspase-3 cleavage expression at 50 mg/kg, iv in the presence of BTZ/NM by Immunoblot analysis; format: functional, organism-based
Method in brief: (§2)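 Mice with Kras G12D/+;Trp53-/- lung grafts given GSK126 or vehicle, randomized after 15 d to one maximum tolerated dose of BTZ and NM, and sacrificed 20 h later. Tumor lysates in RIPA with protease/phosphatase inhibitors, equal protein run on 4-12% Bis-Tris gels and immunoblotted with ECL detection for phospho-Akt, cleaved Parp1 and cleaved caspase-3.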

[7] = test system: NSCLC; assay: Antitumor activity against KrasG12D/+ expressing mouse NSCLC cells xenografted in BALB/c nude mouse assessed as increase in survival rate at 50 mg/kg, iv in the presence of BTZ/NM; format: functional, organism-based
Method in brief: (§3)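 Nude mice with tail-vein Kras G12D/+;Trp53-/- grafts dosed daily with GSK126 or vehicle from day 4 (n = 7/6). BTZ and NM then given on alternating days from day 19: BTZ 0.8 mg/kg on day one, 0.2 mg/kg plus NM 5 mg/kg on day two. Luciferase imaging analyzed by two-way ANOVA; survival recorded to humane endpoint.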

[8] = molecular target: Histone-lysine N-methyltransferase EZH2 (Homo sapiens) (UniProt Q15910); assay: Inhibition of Ezh2 in human A549 cells assessed as p65 phosphorylation by Immunoblot analysis; format: cell-based
Method in brief: (§4)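 A549, H1944 and H2122 cells treated continuously 5 d with GSK126 or vehicle, then replated at low confluence. Whole-cell RIPA extracts immunoblotted for phospho-p65 (S536) and total p65.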

[9] = molecular target: Histone-lysine N-methyltransferase EZH2 (Mus musculus) (UniProt Q61188); assay: In vivo inhibition of Ezh2 in BALB/c nude mouse expressing Kras G12D/+ assessed as Erk1/2 expression level at 50 mg/kg, iv by IHC staining; format: functional, organism-based; method in brief: as §1
[10] = test system: NSCLC; assay: Antitumor activity against Kras G12D/+ expressing mouse NSCLC cells xenografted in BALB/c nude mouse assessed as reduction in tumor burden at 50 mg/kg, iv for 30 days; format: functional, organism-based; details: time 30.0 day
[11] = molecular target: Histone-lysine N-methyltransferase EZH2 (Mus musculus) (UniProt Q61188); assay: In vivo inhibition of Ezh2 in BALB/c nude mouse xenografted with KrasG12D/+ expressing NSCLC cells (unknown origin) assessed as upregulation of H3K27me3 at 50 mg/kg, iv by IHC analysis; format: functional, organism-based
[12] = molecular target: Histone-lysine N-methyltransferase EZH2 (Homo sapiens) (UniProt Q15910); assay: Inhibition of Ezh2 in TNF-alpha stimulated human A549 cells assessed as enhanced NF- kappa B activity; format: cell-based
Method in brief: (§5)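 A549 cells carrying an NF-kB-responsive element/minimal TA promoter luciferase reporter, pretreated with GSK126 or vehicle. Stimulated with TNF-a for 3 h, or continuously with TNF-a or LPS over 16 h. Luminescence read on plate reader; two-way ANOVA; three independent experiments.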

[13] = test system: NSCLC; assay: Anti-tumor activity against Ezh2i knockdown NSCLC cells (unknown origin) xenografted in BALB/c nude mouse assessed as increase in lifespan at 50 mg/kg, iv measured for 30 days; format: functional, organism-based; details: time 30.0 day
[14] = molecular target: Histone-lysine N-methyltransferase EZH2 (Mus musculus) (UniProt Q61188); assay: In vivo inhibition of Ezh2 in BALB/c nude mouse expressing Kras G12D/+ assessed as reduction of Akt phosphorylation at 50 mg/kg, iv by immunoblotting analysis; format: functional, organism-based; method in brief: as §2
[15] = test system: NSCLC; assay: Antiinflammatory activity in […] EZH2 inhibited mouse NSCLC cells xenografted in BALB/C mouse assessed as upregulation of TNF-alpha pathway at 50 mg/kg, iv for 10 days; format: functional, organism-based; details: time 10.0 day
Method in brief: (§6)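 Tail vein grafts of Kras G12D/+;Trp53-/- cells in nude mice, treated daily with 50 mg/kg GSK126 for 10 d (n = 4) or to humane endpoint (n = 3), or vehicle (n = 2). GFP+ tumor cells sorted by FACS, RNA-seq run, fold change taken over vehicle, and pathway activity inferred by PROGENy scoring.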

[16] = molecular target: Histone-lysine N-methyltransferase EZH2 (Mus musculus) (UniProt Q61188); assay: In vivo inhibition of Ezh2 in BALB/c nude mouse expressing Kras G12D/+ assessed as Erk1/2 expression level at 50 mg/kg, iv by immunoblotting analysis; format: functional, organism-based
[17] = molecular target: Histone-lysine N-methyltransferase EZH2 (Homo sapiens) (UniProt Q15910); assay: Inhibition of Ezh2 in human A549 cells assessed as enhanced NF- kappa B activity; format: cell-based; method in brief: as §5
[18] = molecular target: Histone-lysine N-methyltransferase EZH2 (Mus musculus) (UniProt Q61188); assay: In vivo inhibition of Ezh2 in BALB/c nude mouse expressing KrasG12D/+ assessed as cleaved Caspase-3 at 50 mg/kg, iv in the presence of BTZ/NM by IHC staining; format: functional, organism-based; method in brief: as §1
[19] = molecular target: Histone-lysine N-methyltransferase EZH2 (Homo sapiens) (UniProt Q15910); assay: Inhibition of Ezh2 in LPS stimulated human A549 cells assessed as enhanced NF- kappa B activity; format: cell-based; method in brief: as §5
[20] = molecular target: Histone-lysine N-methyltransferase EZH2 (Mus musculus) (UniProt Q61188); assay: In vivo inhibition of EZH2 in BALB/c nude mouse xenografted with Kras G12D/+ NSCLC cells (unknown origin) assessed as H3K27me3 level at 50 mg/kg, iv for 30 days by IHC analysis; format: functional, organism-based; details: time 30.0 day
[21] = test system: NSCLC; assay: Antitumor activity against Kras G12D/+ expressing mouse NSCLC cells xenografted in BALB/c nude mouse assessed as reduction in lung adenoma formation at 50 mg/kg, iv for 12 days by H&E staining analysis; format: functional, organism-based; details: time 12.0 day
[22] = molecular target: Histone-lysine N-methyltransferase EZH2 (Homo sapiens) (UniProt Q15910); assay: Inhibition of Ezh2 in human NCI-H1944 cells assessed as p65 phosphorylation by Immunoblot analysis; format: cell-based; method in brief: as §4
[23] = molecular target: Histone-lysine N-methyltransferase EZH2 (Mus musculus) (UniProt Q61188); assay: In vivo inhibition of Ezh2 in BALB/c nude mouse xenografted with KrasG12D/+ expressing NSCLC cells (unknown origin) assessed as upregulation of H3K27ac at 50 mg/kg, iv by qRT-PCR analysis; format: functional, organism-based
[24] = molecular target: Histone-lysine N-methyltransferase EZH2 (Mus musculus) (UniProt Q61188); assay: In vivo inhibition of Ezh2 in BALB/c nude mouse expressing KrasG12D/+ assessed as Parp1 expression at 50 mg/kg, iv in the presence of BTZ/NM by Immunoblot analysis; format: functional, organism-based; method in brief: as §2
[25] = molecular target: Histone-lysine N-methyltransferase EZH2 (Mus musculus) (UniProt Q61188); assay: In vivo inhibition of Ezh2 in BALB/c nude mouse expressing KrasG12D/+ assessed as increased survival rate at day 21 at 50 mg/kg, iv in the presence of BTZ/NM; format: functional, organism-based; method in brief: as §3
[26] = molecular target: Histone-lysine N-methyltransferase EZH2 (Homo sapiens) (UniProt Q15910); assay: Inhibition of Ezh2 in human NCI-H2122 cells assessed as p65 phosphorylation by Immunoblot analysis; format: cell-based; method in brief: as §4
[27] = molecular target: Histone-lysine N-methyltransferase EZH2 (Mus musculus) (UniProt Q61188); assay: In vivo inhibition of Ezh2 in BALB/c nude mouse expressing KrasG12D/+ assessed as phospho-Akt expression at 50 mg/kg, iv in the presence of BTZ/NM by Immunoblot analysis; format: functional, organism-based; method in brief: as §2
[28] = test system: NSCLC; assay: Upregulation of Cxcr4 gene in mouse NSCLC cells expressing KrasG12D/+; format: functional, cell-based
[29] = test system: NSCLC; assay: Antiinflammatory activity in […] EZH2 inhibited mouse NSCLC cells xenografted in BALB/C mouse assessed as upregulation of JAK/STAT pathway at 50 mg/kg, iv for 10 days; format: functional, organism-based; details: time 10.0 day; method in brief: as §6
[30] = molecular target: Histone-lysine N-methyltransferase EZH2 (Mus musculus) (UniProt Q61188); assay: Inhibition of Ezh2 in mouse NSCLC cells co-cultured with Raw264.7 cells assessed as H3K27ac level by qRT-PCR analysis; format: cell-based
[31] = test system: NSCLC; assay: Antitumor activity against KrasG12D/+ expressing mouse NSCLC cells xenografted in BALB/c nude mouse assessed as reduced tumor growth at 50 mg/kg, iv in the presence of BTZ/NM; format: functional, organism-based; method in brief: as §3
[32] = test system: NSCLC; assay: Anti-tumor activity against Kras G12D/+ expressing mouse NSCLC cells xenografted in BALB/c nude mouse assessed as decrease in frequency distribution of lesions at 50 mg/kg, iv for 30 days; format: functional, organism-based; details: time 30.0 day
[33] = molecular target: Histone-lysine N-methyltransferase EZH2 (Mus musculus) (UniProt Q61188); assay: In vivo inhibition of Ezh2 in BALB/c nude mouse xenografted with KrasG12D/+ expressing NSCLC cells (unknown origin) assessed as upregulation of H3K27ac at 50 mg/kg, iv by IHC analysis; format: functional, organism-based
[34] = test system: NSCLC; assay: Antitumor activity in KrasG12D/+ harbouring mouse NSCLC cells xenografted in BALB/c nude mouse assessed as reduced tumor progression; format: functional; details: dose 50.0 mg/kg, route iv
[35] = test system: NSCLC; assay: Antiinflammatory activity in […] EZH2 inhibited mouse NSCLC cells xenografted in BALB/C mouse assessed as upregulation of NF-kappaB pathway at 50 mg/kg, iv for 10 days; format: functional, organism-based; details: time 10.0 day; method in brief: as §6
[36] = molecular target: Histone-lysine N-methyltransferase EZH2 (Mus musculus) (UniProt Q61188); assay: In vivo inhibition of Ezh2 in BALB/c nude mouse expressing KrasG12D/+ assessed as Erk1/2 phosphorylation at 50 mg/kg, iv in the presence of BTZ/NM by IHC staining; format: functional, organism-based; method in brief: as §1

Histone-lysine N-methyltransferase EZH2 (Homo sapiens), sequence (Q15910 whole entry, looked up): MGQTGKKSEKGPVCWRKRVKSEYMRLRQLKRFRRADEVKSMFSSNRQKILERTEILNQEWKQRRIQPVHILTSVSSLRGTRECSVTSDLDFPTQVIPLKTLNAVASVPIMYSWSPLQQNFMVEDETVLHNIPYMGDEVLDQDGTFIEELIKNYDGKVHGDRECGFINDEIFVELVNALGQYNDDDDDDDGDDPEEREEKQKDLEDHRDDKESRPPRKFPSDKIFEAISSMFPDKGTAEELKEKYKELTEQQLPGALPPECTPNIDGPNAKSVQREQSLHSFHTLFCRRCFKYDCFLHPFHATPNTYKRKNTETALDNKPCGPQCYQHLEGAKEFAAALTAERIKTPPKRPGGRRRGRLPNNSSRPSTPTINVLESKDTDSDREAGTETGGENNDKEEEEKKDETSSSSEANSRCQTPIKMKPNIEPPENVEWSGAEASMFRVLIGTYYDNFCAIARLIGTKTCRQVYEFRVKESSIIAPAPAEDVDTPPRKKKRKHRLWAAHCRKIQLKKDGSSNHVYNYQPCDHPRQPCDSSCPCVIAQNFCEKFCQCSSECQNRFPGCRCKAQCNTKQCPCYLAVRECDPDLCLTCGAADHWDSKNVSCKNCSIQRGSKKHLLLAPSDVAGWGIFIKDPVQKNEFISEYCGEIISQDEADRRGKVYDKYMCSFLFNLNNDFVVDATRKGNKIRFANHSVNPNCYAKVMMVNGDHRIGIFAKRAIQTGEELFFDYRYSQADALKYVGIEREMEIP
Histone-lysine N-methyltransferase EZH2 (Mus musculus), sequence (Q61188 whole entry): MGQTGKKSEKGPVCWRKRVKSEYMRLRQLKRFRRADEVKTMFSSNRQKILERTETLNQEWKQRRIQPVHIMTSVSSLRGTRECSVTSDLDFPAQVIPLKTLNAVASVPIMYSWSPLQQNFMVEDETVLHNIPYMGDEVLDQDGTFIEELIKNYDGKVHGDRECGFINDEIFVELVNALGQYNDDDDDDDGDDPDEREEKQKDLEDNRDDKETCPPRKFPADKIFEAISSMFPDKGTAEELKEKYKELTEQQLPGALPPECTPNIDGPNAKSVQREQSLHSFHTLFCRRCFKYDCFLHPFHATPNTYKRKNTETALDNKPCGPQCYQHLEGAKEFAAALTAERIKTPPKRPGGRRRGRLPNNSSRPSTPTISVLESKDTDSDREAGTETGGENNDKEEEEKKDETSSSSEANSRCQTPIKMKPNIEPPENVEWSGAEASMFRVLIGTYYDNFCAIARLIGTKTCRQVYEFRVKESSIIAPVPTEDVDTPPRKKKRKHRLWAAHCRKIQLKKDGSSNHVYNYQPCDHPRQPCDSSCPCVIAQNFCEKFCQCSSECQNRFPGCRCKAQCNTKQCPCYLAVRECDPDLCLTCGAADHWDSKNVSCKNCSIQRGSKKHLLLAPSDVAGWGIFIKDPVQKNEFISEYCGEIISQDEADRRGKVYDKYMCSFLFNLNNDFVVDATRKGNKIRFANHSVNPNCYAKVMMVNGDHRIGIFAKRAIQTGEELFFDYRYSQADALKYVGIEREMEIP

CC(C)(C)c1cnc(CSc2cnc(NC(=O)C3CCNCC3)s2)o1
Activity [1]: Active
Activity [2]: Active
Activity [3]: Active
Activity [4]: Active

CC[C@H](C)n1cc(C)c2c(C(=O)NCc3c(C)cc(C)[nH]c3=O)cc(-c3ccc(N4CCNCC4)nc3)cc21
Activity [5]: Active
inhibition [6]: Active
Activity [7]: Active
inhibition [8]: Active
inhibition [9]: Active
Activity [10]: Active
inhibition [11]: Active
inhibition [12]: Active
Activity [13]: Active
inhibition [14]: Active
Activity [15]: Active
inhibition [16]: Active
inhibition [17]: Active
inhibition [18]: Active
inhibition [19]: Active
inhibition [20]: Active
Activity [21]: Active
inhibition [22]: Active
inhibition [23]: Active
inhibition [24]: Active
inhibition [25]: Active
inhibition [26]: Active
inhibition [27]: Active
Activity [28]: Active
Activity [29]: Active
inhibition [30]: Active
Activity [31]: Active
Activity [32]: Active
inhibition [33]: Active
Activity [34]: Active
Activity [35]: Active
inhibition [36]: Active

CC(C)C[C@H](NC(=O)[C@H](Cc1ccccc1)NC(=O)c1cnccn1)B(O)O
Activity [34]: inactive

Source: ChEMBL document CHEMBL5674884, “Ezh2 inhibition in Kras-driven lung cancer amplifies inflammation and associated vulnerabilities” (J Exp Med, 2018)
